Assay results: article PMC8929358 (Pharmacology Research & Perspectives, 2021)
Entries after “also recorded” stand apart in the source; their conditions may differ. Like-named read-outs stand apart in the source and are kept apart here.

How the values were obtained:
[1] = format: in vivo, rat; conditions: oral 100 mg/kg; for Feces, % of administered dose: feces pools 0–48 h
How it was run: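 In Sprague Dawley rats given 100 mg/kg [14C]-labelled compound (100 μCi/kg) orally in 0.2% HPMC, heparinized blood was taken by cardiac puncture at 2–168 h. Plasma was precipitated with MeOH/ACN (50:50), dried under N2 and reconstituted. Urine (0–6, 6–24 h) and feces (0–12, 12–24, 24–48 h) were pooled and stored at −80°C. Analysis used accurate-mass LC-MS with offline radiodetection.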

HLS9, HIS9, and SULT1A1 = assay: Inhibition of opicapone sulfation, result in words for all enzyme sources; format: biochemical, human; conditions: acetaminophen 1–500 μM; quercetin and 2,6-dichloro-4-nitrophenol 0.05–100 μM
[2] = format: in vivo, rat; conditions: plasma; for Tmax: median (range)
rat soluble COMT = molecular target: T1, rat soluble COMT (Rattus norvegicus, UniProt P22734); assay: COMT activity; format: biochemical; conditions: for Effect upon COMT activity: up to 3000 nM
T1 sequence (P22734 1-221 isoform P22734-2): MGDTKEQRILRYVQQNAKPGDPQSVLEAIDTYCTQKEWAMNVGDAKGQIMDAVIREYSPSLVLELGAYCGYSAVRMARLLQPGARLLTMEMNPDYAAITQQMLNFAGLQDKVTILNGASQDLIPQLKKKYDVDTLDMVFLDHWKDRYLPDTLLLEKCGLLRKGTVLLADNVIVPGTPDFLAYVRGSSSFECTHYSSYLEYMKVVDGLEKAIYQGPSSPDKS

[3] = rat, po, 1 g/kg, t max, oral 1 g/kg opicapone

Compound: Nc1cc(C(=O)O)cc(O)c1O [BIA 9‐3721, 3-amino-4,5-dihydroxybenzoic acid]
- Feces, % of administered dose ([1]; ND = not detected): 1.87%

Compound: O=c1c(O)c(-c2ccc(O)c(O)c2)oc2cc(O)cc(O)c12 [Quercetin, quercetin]
- Inhibition of the sulfate conjugation of opicapone (HLS9, HIS9, and SULT1A1): completely inhibited

Compound: Cc1nc(Cl)c(-c2noc(-c3cc(OS(=O)(=O)O)c(O)c([N+](=O)[O-])c3)n2)c(C)c1Cl.c1ccncc1 [BIA 9‐1105, pyridinium 5-(3-(2,5-dichloro-4,6-dimethylpyridin-3-yl)-1,2,4-oxadiazol-5-yl)-2-hydroxy-3-nitrophenyl sulfate]
- C max ([2]; oral 1 g/kg opicapone, mean (SD)): 58.2 (32.6) ng/ml
- AUC0–t ([2]; oral 1 g/kg opicapone, mean (SD), sampling to 48 h): 1322.5 (503.5) ng.h/ml
- Tmax ([2]; oral 1 g/kg opicapone): 16 (8–24) h

Compound: Cc1c(Cl)c(C)[n+]([O-])c(Cl)c1-c1noc(-c2cc(O[C@@H]3O[C@H](C(=O)O)[C@@H](O)[C@H](O)[C@H]3O)c(O)c([N+](=O)[O-])c2)n1 [BIA 9‐1106, 3-(5-(3-((2S,3R,4S,5S,6S)-6-carboxy-3,4,5-trihydroxytetrahydro-2H-pyran-2-yloxy)-4-hydroxy-5-nitrophenyl)-1,2,4-oxadiazol-3-yl)-2,5-dichloro-4,6-dimethylpyridine 1-oxide]
- Urine, % of administered dose ([1]; urine pools 0–24 h, ND = not detected): 0.85%
- Cmax ([2]; rat, po, 1 g/kg): 4290 ng/mL

Compound: CC(=O)Nc1ccc(O)cc1 [acetaminophen]
- Inhibition of the sulfate conjugation of opicapone (HLS9, HIS9, and SULT1A1): No inhibition

Compound: Cc1nc(Cl)c(-c2noc(-c3cc(O)c(O)c([N+](=O)[O-])c3)n2)c(C)c1Cl [BIA 9‐1079, 5-(3-(2,5-dichloro-4,6-dimethylpyridin-3-yl)-1,2,4-oxadiazol-5-yl)-3-nitrobenzene-1,2-diol]
- Feces, % of administered dose ([1]; ND = not detected, 100 mg/kg): 1.14%
- Detectable in the circulation up to (time post-dose) ([1]; plasma): 8 h
- AUC(0-t) ([2]; rat, po, 1 g/kg): 4080 ng·h/mL
- Cmax ([2]; rat, po, 1 g/kg): 381 ng/mL
- Tmax [2, 3]: 4 h
- IC50 (rat soluble COMT): 128 nM
- Effect upon COMT activity (rat soluble COMT): active in inhibiting the enzyme

Compound: Cc1nc(Cl)c(-c2noc(-c3cc(O[C@@H]4O[C@H](C(=O)O)[C@@H](O)[C@H](O)[C@H]4O)c(O)c([N+](=O)[O-])c3)n2)c(C)c1Cl [BIA 9‐1107, (2S,3S,4S,5R,6S)-6-(5-(3-(2,5-dichloro-4,6-dimethylpyridin-3-yl)-1,2,4-oxadiazol-5-yl)-2-hydroxy-3-nitrophenoxy)-3,4,5-trihydroxy-tetrahydro-2H-pyran-2-carboxylic acid]
- Amount detected in circulation ([2]; oral 1 g/kg opicapone): only traceable amounts

Compound: CC(=O)Nc1cc(C(=O)O)cc(O)c1O [BIA 9‐3752, 3-acetamido-4,5-dihydroxybenzoic acid]
- Effect upon COMT activity (rat soluble COMT): no modulatory effect

Compound: COc1cc(-c2nc(-c3c(C)c(Cl)c(C)[n+]([O-])c3Cl)no2)cc([N+](=O)[O-])c1O [BIA 9‐1100, 2,5-dichloro-3-(5-(4-hydroxy-3-methoxy-5-nitrophenyl)-1,2,4-oxadiazol-3-yl)-4,6-dimethylpyridine 1-oxide]
- AUC(0-t) ([2]; rat, po, 1 g/kg): 7920 ng·h/mL
- Cmax ([2]; rat, po, 1 g/kg): 1420 ng/mL
- Tmax [2, 3]: 1.5 h
- Effect upon COMT activity (rat soluble COMT): no modulatory effect

Compound: O=[N+]([O-])c1cc(Cl)c(O)c(Cl)c1 [DCNP, 2,6‐dichloro‐4‐nitrophenol]
- Inhibition of the sulfate conjugation of opicapone (HLS9, HIS9, and SULT1A1): completely inhibited

Compound: COc1c(O)cc(-c2nc(-c3c(C)c(Cl)c(C)[n+]([O-])c3Cl)no2)cc1[N+](=O)[O-] [BIA 9‐1104, 2,5-dichloro-3-(5-(3-hydroxy-4-methoxy-5-nitrophenyl)-1,2,4-oxadiazol-3-yl)-4,6-dimethylpyridine 1-oxide]
- IC50 (rat soluble COMT): 429 nM
- Effect upon COMT activity (rat soluble COMT): active in inhibiting the enzyme; also recorded: endowed with activity in inhibiting COMT
